Publication PMC10286277 (ACS Omega, 2023)

Key:
[1] = tested on: pUC19 DNA; assay: Hydrolytic DNA cleavage, gel electrophoresis without external agent or light; type: biochemical; conditions: 400 μM, control experiments
Procedure, shortened: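 pUC19 DNA (200 ng) in 50 mM Tris–HCl, pH 8, was incubated with test compound (0–400 μM) in 10 μL for 2 h at 37 °C, with no added agent and no light. Controls used Cu(OAc)₂·H₂O, free ligand or imidazole, each at 400 μM. Samples were run on 1% agarose in TAE (pH 8.4) for 1.5 h at 60 V, stained with 0.5 μg/mL ethidium bromide and imaged under UV for conversion to nicked circular form.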

[2] = tested on: breast cancer MDA-MB-231; assay: MTT cell viability assay; type: cell-based, human; conditions: MDA-MB-231, 24 h
Procedure, shortened: (§1)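 Cells were seeded at 2×10^4 per well, held overnight at 37 °C in humidified CO₂ and treated with test compound at […] for 24 h. MTT (0.5 mg/mL) was added for 4 h in the dark and then removed. Formazan was dissolved in DMSO and absorbance read at 570 nm.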

[3] = tested on: cervical cancer HeLa; assay: MTT cell viability assay; type: cell-based, human; conditions: 24 h
Procedure, shortened: as §1

Molecule | DNA cleavage by starting materials alone [1] | sensitivity of cells in MTT cell viability assay (in words) [2] | IC50 [3]
2-(2-Hydroxyphenyl)benzothiazoline | No cleavage was detected |  | 
CC(=O)[O-].CC(=O)[O-].O.[Cu+2] [Cu(OAc)2·H2O, copper(II) acetate monohydrate] | No cleavage was detected |  | 
N.N.[Cl][Pt][Cl] [cisplatin, reference compound] |  | resistant | 30.9 ± 0.45 µM
c1c[nH]cn1 [imidazole] | No cleavage was detected |  | 
